One test concerns the target T1, ADAM10 (Homo sapiens, UniProt O14672).
T1 sequence (O14672 214-748): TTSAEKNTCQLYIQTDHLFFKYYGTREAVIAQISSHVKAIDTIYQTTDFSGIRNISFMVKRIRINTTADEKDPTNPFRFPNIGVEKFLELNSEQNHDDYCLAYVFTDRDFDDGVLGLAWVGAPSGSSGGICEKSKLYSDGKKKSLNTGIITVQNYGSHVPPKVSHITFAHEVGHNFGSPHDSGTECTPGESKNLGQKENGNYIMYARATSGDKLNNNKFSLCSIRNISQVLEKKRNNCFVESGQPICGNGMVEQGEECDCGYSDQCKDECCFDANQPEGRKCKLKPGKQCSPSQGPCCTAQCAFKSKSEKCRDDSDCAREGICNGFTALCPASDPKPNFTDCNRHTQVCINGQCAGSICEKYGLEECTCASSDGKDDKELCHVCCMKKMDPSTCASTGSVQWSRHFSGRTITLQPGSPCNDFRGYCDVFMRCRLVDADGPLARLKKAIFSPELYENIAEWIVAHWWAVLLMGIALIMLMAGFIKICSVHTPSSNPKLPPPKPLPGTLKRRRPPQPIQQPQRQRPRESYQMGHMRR
The test can be described thus: ADAM10 fluorogenic proteolytic activity assay. The test is classed as biochemical. The conditions noted are these: GM6001 10 μM. In outline: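 Recombinant ADAM10 from a fluorogenic assay kit, pre-incubated with test compound at the indicated concentrations for 30 min at room temperature, then substrate added. Substrate cleavage read by fluorescence (ex 485 nm, em 530 nm). GM6001 was the positive control. Triplicate runs, mean ± SEM (n = 3).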

For a further test, the target named is ADAM17 (Homo sapiens, UniProt P78536). Description: ADAM17 fluorogenic proteolytic activity assay. The format is biochemical. The settings on record: GM6001 10 μM.
ADAM17, sequence (P78536 215-824): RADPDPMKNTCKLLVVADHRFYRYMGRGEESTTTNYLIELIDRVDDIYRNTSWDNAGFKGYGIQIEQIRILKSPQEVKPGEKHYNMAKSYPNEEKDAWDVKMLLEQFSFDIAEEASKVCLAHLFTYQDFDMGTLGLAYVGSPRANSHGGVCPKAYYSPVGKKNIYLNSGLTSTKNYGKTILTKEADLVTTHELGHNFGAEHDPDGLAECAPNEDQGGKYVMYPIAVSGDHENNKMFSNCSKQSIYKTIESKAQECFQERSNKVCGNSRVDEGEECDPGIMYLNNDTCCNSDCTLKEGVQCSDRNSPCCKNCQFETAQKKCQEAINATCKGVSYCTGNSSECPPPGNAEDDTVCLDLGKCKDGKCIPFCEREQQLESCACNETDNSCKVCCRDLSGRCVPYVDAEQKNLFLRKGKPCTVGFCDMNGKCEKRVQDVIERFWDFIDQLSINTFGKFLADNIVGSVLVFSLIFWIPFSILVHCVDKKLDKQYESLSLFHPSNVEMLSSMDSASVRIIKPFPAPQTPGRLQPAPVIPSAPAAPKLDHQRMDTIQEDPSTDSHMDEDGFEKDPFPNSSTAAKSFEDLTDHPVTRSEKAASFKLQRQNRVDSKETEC
The test system of test [1] is wild-type HEK293 cells lacking TREM2/DAP12 expression. The test can be described thus: Intracellular calcium measurement. The test is classed as cell-based, human. In outline: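 Wild-type HEK293 cells lacking TREM2/DAP12 were grown in 96-well clear-bottom black plates. They were loaded for 1 h with Fluo-4 NW dye in 100 μL assay buffer, then test compound was added. Fluorescence was captured on an automated imaging system. Ionomycin served as the control for intact calcium signalling.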
(In general: Calcium assays in cells follow changes in intracellular calcium, usually with a dye or a luminescent sensor.)

For test [2], the system named is TREM2 signaling (SYK phosphorylation Y525/526) in HEK293-hTREM2/DAP12 cells. The test can be described thus: Phospho-SYK AlphaLISA in HEK293-hTREM2/DAP12 cells. The test is classed as cell-based, human. In outline:
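HEK-hTREM2/DAP12 cells were seeded at 5 × 10⁴ per well in DMEM with 10% FBS and held 24 h at 37 °C, 5% CO2. Medium was replaced with compound in complete medium, DMSO as vehicle. Time course: 25 μM for 5, 15, 30 or 60 min. Dose series: 5–100 μM final for 60 min. Kit-lysed cells were assayed for pSYK Y525/526 by two-antibody bead AlphaLISA; 3 independent experiments, n=6 per condition, mean ± SEM.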
For orientation: Bead proximity is the source of the signal in Alpha formats.

The subject of test [3] is BV2 murine microglial cells. The test can be described thus: Phagocytosis assay with fluorescent latex beads. The test is classed as cell-based. The settings on record: 25 μM, 30 min before beads (30 min). In outline:
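Murine BV2 microglia were serum-starved, then exposed to 25 μM test compound or DMSO vehicle for 30 min. Green fluorescent latex beads were added for a further 30 min at 37 °C. Cells were washed with ice-cold PBS, fixed in 4% PFA, immunostained for IBA1 and imaged by fluorescence microscopy. A phagocytic cell was an IBA1+ cell with ≥1 internalised bead, expressed as % of vehicle; mean ± SEM (n = 3).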

Where [4] appears, read: 25 μM, time-course 5-60 minutes.

Here are results for 3 molecules from paper PMC12840579 (Biomedicine & pharmacotherapy = Biomedecine & …, 2025).

For the molecule `CNC(=O)[C@H](Cc1c[nH]c2ccccc12)NC(=O)[C@@H](CC(=O)NO)CC(C)C` [GM6001], the “effect on ADAM10 protease activity (positive control)” value at ADAM10 is reported as “potently inhibited”. The “effect on ADAM17 protease activity (positive control)” value on ADAM17 was “potently inhibited”.
`C[C@H](CCC(=O)O)C[C@H](C)C[C@H](C)C(=O)/C=C(\O)[C@H](C)C[C@H](C)C/C=C/[C@@H](C)[C@@H](O)[C@@H](C)[C@@H](O)C[C@@H]1CC[C@@](C)([C@H]2CC[C@@](C)([C@@H](C)O)O2)O1` [ionomycin]: the “calcium response in wild-type cells” value in test [1] (ionomycin 10 μM) was ~ 8 fold.
Consider VG-3927, for which, in test [2] (setting [4]), the “time at which SYK phosphorylation is first detected” value amounted to 5 min and the “time of peak SYK phosphorylation” value was found to be 60 min. In test [2] (60 minutes treatment, 5-100 μM), the “concentration of maximal SYK phosphorylation” value stood at 25 µM and the “lowest concentration with SYK phosphorylation” value was 5 µM. Further, the “calcium mobilization in wild-type cells” value in test [1] (VG-3927 30 μM) is recorded as “neither VG-3927 (30 μM) nor As48 (100 μM) elicited any detectable calcium mobilization”. Further, in test [3], the “increase in proportion of phagocytic cells vs vehicle” value is “approximately 45%”.
